Source: PubChem (several laboratories)
PKA-R2B activ – activators of PKA-R2B holoenzyme, primary screen, biochemical, fluorescence polarization, Cy5-IP20, human; cAMP-dependent protein kinase catalytic subunit beta (Homo sapiens) + cAMP-dependent …; AID 504700, 2011; 340,000 tested, 0.079% active; activation, % at 11.4 µM; PKA-R2B holoenzyme dissociation; R2B truncated from residue 108, S112A mutant; 0% DMSO only, 100% 113 µM cGMP;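 active = activation above a cutoff set at the mean over all compounds plus 3 SD, cut at about 18% in these data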;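 also: higher means more holoenzyme dissociation and a rise in polarization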
HKDC1 inhibitor – HKDC1 hexokinase inhibitors, primary screen, biochemical, fluorescence, uHTS; Q2TB90; recombinant HKDC1, G6PDH/diaphorase resazurin coupled fluorescence; inhibition, % at 20 µM; 340,000 tested, 0.16% active; AID 493160, 2011;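 active = inhibition above about 35% when tested at 20 µM, limit read from the data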;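 also: plate controls were DMSO wells with enzyme for no effect and DMSO wells lacking enzyme for full effect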
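test system = in-house recombinant HK5 (HKDC1) enzyme | amount = HKDC1 at 5 µg/mL | control set = DMSO-enzyme wells negative, buffer-substituted wells positive | compound = one dose of 20 µM, 1% DMSO | schedule = reaction time 90 min, room temperature, protected from light | technique = resorufin fluorescence at 613 nm | reagent = glucose with 1 mM ATP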
PKA-R1A act – activators of PKA-R1A holoenzyme, primary screen, biochemical, fluorescence polarization, Cy5-IP20, bovine R1A, mouse PKAc; 340,000 tested, 0.083% active; AID 504707, 2011; activation, % at 11.4 µM; PKA-R1A dissociation; scaled: DMSO 0%, 113 µM cGMP 100%; cAMP-dependent protein kinase type I-alpha regulatory subunit (Bos taurus) + …;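 active = percent activation above the mean of all tested compounds plus 3 SD, cut at about 19% in these data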;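 also: higher means more PKAc released from R1A so a rise in polarization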
ATG4B inhibitor – ATG4B protease inhibitors, primary screen, biochemical, fluorescence, uHTS. Cysteine protease ATG4B (Homo sapiens), Q9Y4P1. ATG4B cleavage of LC3-PLA2, NBD-HPC fluorescence, 1 h. inhibition, % at 8.33 µM. 340,000 tested, 0.51% active. AID 504462, 2011; in the data active = inhibition above about 40%
T cell HTS – modulators of CD8 T cell-vesicle binding, primary screen, mouse 2C CD8+ T cells, flow cytometry; 2C CD8+ T cell-vesicle binding; stronger effect = lower value; response (vesicle binding), % at 7 µM; 330,000 tested, 0.068% active; AID 2052, 2009;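 active = response, share of CD8 T cells binding vesicles, and their 90th percentile fluorescence all below set limits, cut at about 80% in these data, passing the limit was not always enough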;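 also: values below 100% mean blocked vesicle binding to the CD8+ T cells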
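Test system: purified 2C TCR transgenic mouse naive CD8+ T cells. Probe or stimulus: QL9-peptide-loaded Drosophila micro-vesicles bearing Ld, ICAM-1 and B7-1. Incubation: binding step 1.5 h, 37 °C, antibody labelling 20 min, ice. Measured by: flow cytometry of vesicle-bound cells.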
PfG6PD inh – PfG6PD enzyme inhibitors, primary screen, biochemical, fluorescence intensity, uHTS; PfGluPho enzyme, NADPH resazurin-diaphorase fluorescence; inhibition, % at 20 µM; 350,000 tested, 0.78% active; AID 504690, 2011;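 active = inhibition reaching at least a set limit at 20 µM in the primary screen, cut at about 59% in these data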;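 also: 0% = DMSO wells with substrate and 100% = DMSO wells lacking glucose-6-phosphate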
ATG4B conf – ATG4B protease inhibitors, retest, confirmation, biochemical, fluorescence, single concentration. shares compounds with ATG4B inhibitor. inhibition, % at 8.33 µM. AID 504757, 2011. ATG4B protease fluorescent substrate cleavage assay. 320 tested, 92% active; in the data active = inhibition above about 39%
PLA2 counter – PLA2 enzyme inhibition, counter-screen for ATG4B inhibitor project, biochemical, single concentration, uHTS hits; inhibition, % at 8.33 µM; 1,600 tested, 66% active; purified PLA2, NBD-C6-HPC fluorescence, 45 min; shares compounds with ATG4B inhibitor; in the data active = inhibition above about 50%
Target sequence (P04054 whole entry, looked up): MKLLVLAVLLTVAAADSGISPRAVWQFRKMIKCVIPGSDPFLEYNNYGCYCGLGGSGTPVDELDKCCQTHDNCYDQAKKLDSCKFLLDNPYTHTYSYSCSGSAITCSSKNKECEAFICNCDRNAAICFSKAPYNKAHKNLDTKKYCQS
Starred values were filed as active, the others as inactive. Hits are enriched below; roughly 1.6% of the tested compounds scored in any of these assays.

Screening Nc1ccc2cc3[nH]c4cc(N)ccc4c3nc2c1 returned PKA-R2B activ 14.8, HKDC1 inhibitor 26.8, PKA-R1A act 0.3, ATG4B inhibitor -87.5 and PfG6PD inh 45.2.
Screening CCC[C@H]1CN(c2ccc(Br)cc2)C(=O)[C@@H]1CC(=O)Nc1ccccc1 returned PKA-R2B activ 7.9, PKA-R1A act -12.1 and PfG6PD inh -4.3.
For CCCn1nc([N+](=O)[O-])c(C(C#N)c2nc3ccccc3s2)c(Cl)c1=O (stereo not drawn) the results were PKA-R2B activ -8.6, HKDC1 inhibitor 14.4, PKA-R1A act 3.2, ATG4B inhibitor 83.8*, T cell HTS 336.3, PfG6PD inh -8.5 and PLA2 counter 85.3*.
For CC1CCN(C(=O)c2ccc3c(c2)NC(=O)/C(=C/c2ccccc2)S3)CC1 the results were PKA-R2B activ 0.2, HKDC1 inhibitor 1.6, PKA-R1A act -11.7, ATG4B inhibitor 55.5*, T cell HTS 189.2, PfG6PD inh 8.2 and PLA2 counter 76.0*.
For O=S(=O)(Nc1ncnc2sc3c(c12)CCC3)c1ccc2ccccc2c1 the results were PKA-R2B activ 3.2, HKDC1 inhibitor 3.4, PKA-R1A act 1.8, ATG4B inhibitor 40.9*, T cell HTS 228.4, PfG6PD inh -31.3 and PLA2 counter 55.7*.
COc1ccc(C(C)=O)cc1CSc1nc2ccccc2c(=O)n1-c1ccccc1C was read as PKA-R2B activ 8.1, HKDC1 inhibitor 2.9, PKA-R1A act 2.2, ATG4B inhibitor 52.8*, T cell HTS 150.0, PfG6PD inh 16.5 and PLA2 counter 81.3*.
For Cc1ccc(C(=O)Nc2cc(S(=O)(=O)N3CCOCC3)ccc2N2CCCC2)cc1 the results were PKA-R2B activ 7.4, HKDC1 inhibitor -4.1, PKA-R1A act -5.3, ATG4B inhibitor -0.9, T cell HTS 615.4 and PfG6PD inh 5.7.
For CC1CC(NC(=O)/C=C/C(=O)O)CC(C)(C)C1 (stereo not drawn) the results were PKA-R2B activ 0.7, HKDC1 inhibitor -0.6, PKA-R1A act -1.9, ATG4B inhibitor -4.8, T cell HTS 281.5 and PfG6PD inh -7.7.
Screening Cc1cccc(-n2c(CCc3ccccc3)nnc2SCC(=O)c2ccccc2)c1 returned PKA-R2B activ -4.9, HKDC1 inhibitor 6.6, PKA-R1A act -5.2, ATG4B inhibitor 72.4*, T cell HTS 153.3, PfG6PD inh 9.2 and PLA2 counter 75.4*.
`CN(C)c1ccc(-c2nnn(Cc3ccccc3Br)n2)cc1` gave PKA-R2B activ -4.2, HKDC1 inhibitor -1.1, PKA-R1A act 0.6, ATG4B inhibitor 41.0*, PfG6PD inh 2.6, ATG4B conf 65.9* and PLA2 counter 39.2.
